Tests used:
[1] = target: T1, Mitogen-activated protein kinase 12 (Homo sapiens) (UniProt P53778); assay: Inhibition of p38gamma Lys2 labeling site in human Huh-7 cell lysate at 1 uM by KiNativ Profiling analysis relative to control; format: subcellular
T1 sequence (whole entry): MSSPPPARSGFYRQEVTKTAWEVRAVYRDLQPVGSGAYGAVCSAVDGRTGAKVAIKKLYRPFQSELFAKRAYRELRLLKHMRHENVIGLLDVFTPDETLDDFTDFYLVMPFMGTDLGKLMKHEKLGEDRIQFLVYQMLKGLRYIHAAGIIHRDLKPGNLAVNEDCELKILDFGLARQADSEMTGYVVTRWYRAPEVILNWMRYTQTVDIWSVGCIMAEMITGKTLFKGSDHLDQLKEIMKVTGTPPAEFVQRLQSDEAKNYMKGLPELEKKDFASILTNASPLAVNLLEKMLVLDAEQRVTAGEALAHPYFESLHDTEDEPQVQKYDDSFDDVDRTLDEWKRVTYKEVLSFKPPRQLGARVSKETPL

[2] = target: Diacylglycerol kinase alpha (Homo sapiens) (UniProt P23743); assay: Inhibition of DGKA ATP labeling site harbouring in human A-375 cells at 0.5 uM by KiNativ Profiling analysis relative to control; format: cell-based
Outline: (§1)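 Live A375 melanoma cells were treated with compound at 0.5 or 5 μM, then lysed. Lysates were labeled with a lysine-reactive ATP or ADP-biotin probe. The read-out was protection of each kinase probe-labeling site from labeling, relative to control.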

[3] = target: Cyclin-dependent kinase 11B (Homo sapiens) (UniProt P21127); assay: Inhibition of PITSLRE Lys2 labeling site in human A-375 cells at 0.5 uM by KiNativ Profiling analysis relative to control; format: cell-based
[4] = target: TRAF2 and NCK-interacting protein kinase (Homo sapiens) (UniProt Q9UKE5); assay: Inhibition of ZC2/TNIK Lys1 labeling site in human A-375 cells at 5 uM by KiNativ Profiling analysis relative to control; format: cell-based
[5] = target: T2, Serine/threonine-protein kinase 3 (Homo sapiens) (UniProt Q13188); assay: Inhibition of MST2 Lys2 labeling site harbouring DIKAGNILLNTEGHAK in human A-375 cells at 0.5 uM by KiNativ Profiling analysis relative to control; format: cell-based
T2 sequence (whole entry): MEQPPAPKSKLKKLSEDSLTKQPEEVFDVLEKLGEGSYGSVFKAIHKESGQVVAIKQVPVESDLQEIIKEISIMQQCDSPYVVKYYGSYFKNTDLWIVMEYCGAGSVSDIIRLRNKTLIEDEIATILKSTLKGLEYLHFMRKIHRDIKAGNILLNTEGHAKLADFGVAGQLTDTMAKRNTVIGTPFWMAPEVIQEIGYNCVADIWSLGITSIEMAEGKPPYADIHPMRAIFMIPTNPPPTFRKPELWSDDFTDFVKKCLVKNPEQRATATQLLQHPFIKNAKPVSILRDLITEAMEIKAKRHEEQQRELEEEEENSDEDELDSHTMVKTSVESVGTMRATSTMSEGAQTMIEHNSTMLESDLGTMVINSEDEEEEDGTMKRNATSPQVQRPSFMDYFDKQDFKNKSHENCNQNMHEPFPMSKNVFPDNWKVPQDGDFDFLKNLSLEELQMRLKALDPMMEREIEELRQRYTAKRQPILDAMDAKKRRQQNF

[6] = target: Tyrosine-protein kinase Yes (Homo sapiens) (UniProt P07947); assay: Inhibition of YES ACT labeling site in human A-375 cells at 5 uM by KiNativ Profiling analysis relative to control; format: cell-based
[7] = target: Serine/threonine-protein kinase Nek7 (Homo sapiens) (UniProt Q8TDX7); assay: Inhibition of NEK7 Lys2 labeling site in human A-375 cells at 0.05 uM by KiNativ Profiling analysis relative to control; format: cell-based
[8] = target: Epidermal growth factor receptor (Homo sapiens) (UniProt P00533); assay: Inhibition of EGFR Lys1 labeling site in human A-375 cells at 0.5 uM by KiNativ Profiling analysis relative to control; format: cell-based; outline: as §1
[9] = target: T3, Mitogen-activated protein kinase kinase kinase 3 (Homo sapiens) (UniProt Q99759); assay: Inhibition of MAP3K3 Lys1 labeling site in human A-375 cells at 5 uM by KiNativ Profiling analysis relative to control; format: cell-based
T3 sequence (whole entry): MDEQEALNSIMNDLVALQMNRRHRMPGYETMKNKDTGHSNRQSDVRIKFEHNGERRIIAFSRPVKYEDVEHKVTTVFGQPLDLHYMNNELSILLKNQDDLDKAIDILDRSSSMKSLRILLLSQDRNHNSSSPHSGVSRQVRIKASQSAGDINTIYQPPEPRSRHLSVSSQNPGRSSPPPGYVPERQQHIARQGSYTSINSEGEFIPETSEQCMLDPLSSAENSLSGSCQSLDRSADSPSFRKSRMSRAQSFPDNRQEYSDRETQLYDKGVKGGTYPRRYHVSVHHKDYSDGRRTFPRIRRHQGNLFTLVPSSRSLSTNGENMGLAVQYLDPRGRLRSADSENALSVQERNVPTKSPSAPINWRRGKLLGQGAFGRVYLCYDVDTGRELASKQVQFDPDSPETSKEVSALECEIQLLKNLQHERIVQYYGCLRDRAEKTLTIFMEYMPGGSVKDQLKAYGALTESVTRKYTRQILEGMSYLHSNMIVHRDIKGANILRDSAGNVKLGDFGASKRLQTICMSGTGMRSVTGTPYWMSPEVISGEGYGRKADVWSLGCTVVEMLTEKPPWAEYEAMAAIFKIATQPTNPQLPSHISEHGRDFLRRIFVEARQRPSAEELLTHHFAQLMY

[10] = target: Cyclin-dependent kinase 4 (Homo sapiens) (UniProt P11802); assay: Inhibition of CDK4 Lys2 labeling site in human A-375 cells at 0.5 uM by KiNativ Profiling analysis relative to control; format: cell-based
Outline: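 Live A375 melanoma cells were treated with compound at 5 or 0.5 μM. The cells were then lysed, and the lysates were labeled with a lysine-reactive ATP or ADP-biotin acyl probe (KiNativ). Inhibition is the compound's protection of each kinase labeling-site peptide from probe labeling, relative to untreated control.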

[11] = target: T4, Phosphatidylinositol 5-phosphate 4-kinase type-2 alpha (Homo sapiens) (UniProt P48426); assay: Inhibition of PIP4K2A ATP labeling site in human A-375 cells at 5 uM by KiNativ Profiling analysis relative to control; format: cell-based
T4 sequence (whole entry): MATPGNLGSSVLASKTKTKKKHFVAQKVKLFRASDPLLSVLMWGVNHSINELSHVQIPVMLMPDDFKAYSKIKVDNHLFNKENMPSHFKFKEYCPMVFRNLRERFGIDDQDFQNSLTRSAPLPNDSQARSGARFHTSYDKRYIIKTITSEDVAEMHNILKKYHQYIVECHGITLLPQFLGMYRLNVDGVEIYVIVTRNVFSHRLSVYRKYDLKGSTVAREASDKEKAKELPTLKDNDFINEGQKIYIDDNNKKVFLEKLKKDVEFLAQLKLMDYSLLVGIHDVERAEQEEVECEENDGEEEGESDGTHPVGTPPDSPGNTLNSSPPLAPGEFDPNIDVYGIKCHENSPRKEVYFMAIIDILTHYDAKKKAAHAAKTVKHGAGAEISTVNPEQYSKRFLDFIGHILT

Sequence of Cyclin-dependent kinase 4 (Homo sapiens) (P11802 whole entry): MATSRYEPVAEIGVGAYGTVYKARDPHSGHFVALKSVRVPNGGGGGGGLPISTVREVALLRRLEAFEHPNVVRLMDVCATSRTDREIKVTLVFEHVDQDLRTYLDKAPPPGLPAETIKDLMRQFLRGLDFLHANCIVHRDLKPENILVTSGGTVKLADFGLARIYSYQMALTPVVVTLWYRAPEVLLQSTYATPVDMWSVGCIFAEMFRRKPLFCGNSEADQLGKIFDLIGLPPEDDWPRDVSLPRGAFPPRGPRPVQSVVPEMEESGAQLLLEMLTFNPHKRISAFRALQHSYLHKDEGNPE
Sequence of Cyclin-dependent kinase 11B (Homo sapiens) (P21127 whole entry): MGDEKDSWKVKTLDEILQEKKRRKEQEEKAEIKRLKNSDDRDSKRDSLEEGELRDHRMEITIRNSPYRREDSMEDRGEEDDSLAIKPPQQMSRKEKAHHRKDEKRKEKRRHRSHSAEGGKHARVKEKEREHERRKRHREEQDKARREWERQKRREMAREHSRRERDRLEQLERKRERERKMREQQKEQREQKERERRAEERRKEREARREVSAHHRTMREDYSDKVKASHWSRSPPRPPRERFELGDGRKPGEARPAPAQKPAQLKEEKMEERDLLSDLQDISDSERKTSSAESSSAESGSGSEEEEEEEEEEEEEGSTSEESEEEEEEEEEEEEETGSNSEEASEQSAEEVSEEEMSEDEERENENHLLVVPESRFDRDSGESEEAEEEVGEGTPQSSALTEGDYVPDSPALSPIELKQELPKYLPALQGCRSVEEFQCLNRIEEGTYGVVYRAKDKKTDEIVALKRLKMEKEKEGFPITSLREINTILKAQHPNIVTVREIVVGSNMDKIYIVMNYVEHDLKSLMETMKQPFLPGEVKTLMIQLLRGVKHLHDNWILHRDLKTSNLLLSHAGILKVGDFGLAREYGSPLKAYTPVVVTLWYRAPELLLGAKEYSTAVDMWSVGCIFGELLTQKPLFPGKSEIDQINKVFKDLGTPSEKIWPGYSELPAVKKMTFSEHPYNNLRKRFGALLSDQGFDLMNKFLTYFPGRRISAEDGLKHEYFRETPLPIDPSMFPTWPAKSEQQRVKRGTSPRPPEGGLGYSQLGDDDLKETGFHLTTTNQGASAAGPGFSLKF
Sequence of Diacylglycerol kinase alpha (Homo sapiens) (P23743 whole entry): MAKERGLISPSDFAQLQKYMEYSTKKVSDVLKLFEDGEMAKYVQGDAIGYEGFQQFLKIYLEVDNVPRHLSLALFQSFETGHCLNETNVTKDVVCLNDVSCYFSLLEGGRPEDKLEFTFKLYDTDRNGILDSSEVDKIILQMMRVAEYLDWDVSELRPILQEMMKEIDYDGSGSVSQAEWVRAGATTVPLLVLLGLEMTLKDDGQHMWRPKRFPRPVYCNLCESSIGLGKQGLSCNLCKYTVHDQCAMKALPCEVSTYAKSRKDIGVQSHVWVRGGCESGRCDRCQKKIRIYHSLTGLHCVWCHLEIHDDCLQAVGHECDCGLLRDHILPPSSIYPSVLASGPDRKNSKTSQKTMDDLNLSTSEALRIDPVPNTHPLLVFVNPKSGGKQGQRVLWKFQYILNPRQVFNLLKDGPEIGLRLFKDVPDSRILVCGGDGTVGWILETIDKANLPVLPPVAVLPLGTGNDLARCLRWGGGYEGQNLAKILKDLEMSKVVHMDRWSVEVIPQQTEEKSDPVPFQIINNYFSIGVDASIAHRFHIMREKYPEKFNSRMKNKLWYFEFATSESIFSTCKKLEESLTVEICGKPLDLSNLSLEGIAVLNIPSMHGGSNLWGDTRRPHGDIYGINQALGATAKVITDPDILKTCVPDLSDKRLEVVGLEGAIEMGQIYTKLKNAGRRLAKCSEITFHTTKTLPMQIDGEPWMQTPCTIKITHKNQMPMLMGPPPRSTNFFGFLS
Sequence of Epidermal growth factor receptor (Homo sapiens) (P00533 whole entry): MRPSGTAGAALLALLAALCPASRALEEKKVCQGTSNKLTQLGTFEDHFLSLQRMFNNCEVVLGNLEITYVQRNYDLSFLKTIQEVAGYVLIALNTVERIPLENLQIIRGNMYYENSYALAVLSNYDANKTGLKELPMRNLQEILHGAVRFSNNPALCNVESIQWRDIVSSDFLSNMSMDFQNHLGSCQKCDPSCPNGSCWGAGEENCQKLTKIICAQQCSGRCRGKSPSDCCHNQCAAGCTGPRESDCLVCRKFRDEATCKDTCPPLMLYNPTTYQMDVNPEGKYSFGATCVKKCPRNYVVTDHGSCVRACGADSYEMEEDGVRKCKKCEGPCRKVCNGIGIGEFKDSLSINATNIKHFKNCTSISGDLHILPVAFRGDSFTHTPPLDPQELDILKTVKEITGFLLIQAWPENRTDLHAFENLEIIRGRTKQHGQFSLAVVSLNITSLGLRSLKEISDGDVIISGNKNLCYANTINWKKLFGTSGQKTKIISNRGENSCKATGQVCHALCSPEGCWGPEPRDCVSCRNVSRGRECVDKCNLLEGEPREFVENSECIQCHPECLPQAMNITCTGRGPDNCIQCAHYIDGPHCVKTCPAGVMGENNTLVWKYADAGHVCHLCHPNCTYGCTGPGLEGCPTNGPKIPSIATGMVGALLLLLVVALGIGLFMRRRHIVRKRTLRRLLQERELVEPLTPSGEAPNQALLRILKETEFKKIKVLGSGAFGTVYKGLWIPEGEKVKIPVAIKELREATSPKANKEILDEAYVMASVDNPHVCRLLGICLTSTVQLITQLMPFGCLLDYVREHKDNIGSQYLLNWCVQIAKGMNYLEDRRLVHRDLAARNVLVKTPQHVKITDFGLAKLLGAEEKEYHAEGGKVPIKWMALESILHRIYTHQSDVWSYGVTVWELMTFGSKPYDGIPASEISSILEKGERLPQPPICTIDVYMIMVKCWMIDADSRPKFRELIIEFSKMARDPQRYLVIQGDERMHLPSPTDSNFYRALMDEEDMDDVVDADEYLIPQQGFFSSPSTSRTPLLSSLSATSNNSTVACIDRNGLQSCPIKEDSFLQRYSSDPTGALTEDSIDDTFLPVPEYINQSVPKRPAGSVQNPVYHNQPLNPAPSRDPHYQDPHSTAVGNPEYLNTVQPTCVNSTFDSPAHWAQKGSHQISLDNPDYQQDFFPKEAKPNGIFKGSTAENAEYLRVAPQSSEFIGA
Sequence of TRAF2 and NCK-interacting protein kinase (Homo sapiens) (Q9UKE5 whole entry, looked up): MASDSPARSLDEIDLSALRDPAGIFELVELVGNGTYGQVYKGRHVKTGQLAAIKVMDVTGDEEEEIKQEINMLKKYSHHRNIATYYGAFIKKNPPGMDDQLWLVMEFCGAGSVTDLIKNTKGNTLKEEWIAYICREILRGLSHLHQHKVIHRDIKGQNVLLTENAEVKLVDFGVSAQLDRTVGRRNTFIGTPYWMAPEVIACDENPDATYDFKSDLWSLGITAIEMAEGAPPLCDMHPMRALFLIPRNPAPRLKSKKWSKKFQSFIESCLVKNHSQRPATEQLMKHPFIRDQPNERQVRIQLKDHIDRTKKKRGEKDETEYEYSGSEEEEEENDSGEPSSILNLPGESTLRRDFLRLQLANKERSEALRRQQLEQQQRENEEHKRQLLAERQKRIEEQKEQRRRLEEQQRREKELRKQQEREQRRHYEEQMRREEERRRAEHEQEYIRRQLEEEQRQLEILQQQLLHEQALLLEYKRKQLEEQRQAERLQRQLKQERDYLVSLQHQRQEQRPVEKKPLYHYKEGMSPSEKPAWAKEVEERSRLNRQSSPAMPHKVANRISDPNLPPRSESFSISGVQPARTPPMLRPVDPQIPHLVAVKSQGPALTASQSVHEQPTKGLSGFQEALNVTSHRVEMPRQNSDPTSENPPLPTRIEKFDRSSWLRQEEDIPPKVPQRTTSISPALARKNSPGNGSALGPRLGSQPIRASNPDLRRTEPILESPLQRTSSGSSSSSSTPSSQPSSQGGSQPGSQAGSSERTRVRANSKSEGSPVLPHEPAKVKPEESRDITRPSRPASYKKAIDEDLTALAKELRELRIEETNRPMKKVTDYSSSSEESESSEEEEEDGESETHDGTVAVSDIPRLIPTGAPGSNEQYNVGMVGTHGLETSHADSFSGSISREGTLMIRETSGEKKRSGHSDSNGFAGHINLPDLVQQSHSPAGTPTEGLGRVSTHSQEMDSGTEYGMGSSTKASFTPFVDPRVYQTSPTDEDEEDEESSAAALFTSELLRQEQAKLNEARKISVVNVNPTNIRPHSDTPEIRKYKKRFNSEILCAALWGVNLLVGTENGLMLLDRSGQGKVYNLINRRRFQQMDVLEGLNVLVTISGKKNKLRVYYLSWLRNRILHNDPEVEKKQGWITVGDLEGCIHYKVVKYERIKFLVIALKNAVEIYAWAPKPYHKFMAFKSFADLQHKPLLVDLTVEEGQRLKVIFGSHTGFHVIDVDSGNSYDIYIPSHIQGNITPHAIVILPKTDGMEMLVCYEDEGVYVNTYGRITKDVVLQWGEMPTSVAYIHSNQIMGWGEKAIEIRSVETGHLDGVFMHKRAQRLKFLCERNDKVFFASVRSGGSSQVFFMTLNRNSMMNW
Sequence of Serine/threonine-protein kinase Nek7 (Homo sapiens) (Q8TDX7 whole entry, looked up): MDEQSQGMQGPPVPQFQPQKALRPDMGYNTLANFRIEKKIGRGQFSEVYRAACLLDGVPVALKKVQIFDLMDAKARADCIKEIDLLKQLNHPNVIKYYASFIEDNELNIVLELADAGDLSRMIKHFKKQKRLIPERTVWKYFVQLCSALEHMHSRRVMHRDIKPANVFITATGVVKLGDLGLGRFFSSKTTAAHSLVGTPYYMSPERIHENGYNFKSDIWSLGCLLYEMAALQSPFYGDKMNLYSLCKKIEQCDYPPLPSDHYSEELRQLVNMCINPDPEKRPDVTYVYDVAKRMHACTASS

Compound	inhibition [1]	inhibition [2]	inhibition [3]	inhibition [4]	inhibition [5]	inhibition [6]	inhibition [7]	inhibition [8]	inhibition [9]	inhibition [10]	inhibition [11]
CNc1cc(Oc2cc(C(=O)Nc3cc(N4CCN(C)CC4)cc(C(F)(F)F)c3)ccc2C)ncn1	12.8%										
CCN1CCN(Cc2ccc(NC(=O)c3ccc(C)c(Oc4ccnc5[nH]ccc45)c3)cc2C(F)(F)F)CC1		-9.4%	-2.7%	> 95%	-3.5%	89.6%	10.6%	-8.8%	77.1%	5.7%	0.9%
CNc1cc(Oc2cc(C(=O)Nc3cc(-n4cnc(C)c4)cc(C(F)(F)F)c3)ccc2C)ncn1	5.5%										
CCN1CCN(Cc2ccc(NC(=O)c3ccc(C)c(/C=C/c4cnc5[nH]ccc5c4OC)c3)cc2C(F)(F)F)CC1		-8.3%	-0.4%	> 95%	-9.8%	> 99%	5.8%	0.4%	80.4%	9.2%	4.7%

From ChEMBL document CHEMBL5696442, “Discovery of type II inhibitors of TGFβ-activated kinase 1 (TAK1) and mitogen-activated protein kinase kinase kinase kinase 2 (MAP4K2)” (J Med Chem, 2015)
